# ChEMBL document CHEMBL2311425, “Histone deacetylase (HDAC) inhibitors with a novel connecting unit linker region reveal a selectivity profile for HDAC4 and HDAC5 with improved activity against chemoresistant cancer cells” (J Med Chem, 2013)
# Assays:
# KYSE-510 [1] = experiment: Potentiation of 0.5 uM cisplatin-induced toxicity in 0.5 uM cisplatin resistant human KYSE-510 cells at 1 uM pretreated for 48 hrs followed by 0.5 uM cisplatin treatment by MTT assay; assay type: functional
# A2780 [2] = experiment: Cytotoxicity against human A2780 cells after 72 hrs by MTT assay; assay type: functional, cell-based; details: A2780, 72 h
# MDA-MB-231 [3] = experiment: Potentiation of 5 uM cisplatin-induced toxicity in 1 uM cisplatin resistant human MDA-MB-231 cells at 1.5 uM pretreated for 48 hrs followed by 1 uM cisplatin treatment by MTT assay; assay type: functional
# Histone deacetylase [4] = experiment: Inhibition of HDAC in cisplatin resistant human CAL27 cells after 18 hrs by fluorescence assay; assay type: cell-based; details: cal-27
# A2780 [5] = experiment: Potentiation of 10 uM cisplatin-induced toxicity in 5 uM cisplatin resistant human A2780 cells at 1 uM pretreated for 48 hrs followed by 5 uM cisplatin treatment by MTT assay; assay type: functional
# CAL-27 [6] = experiment: Potentiation of 5 uM cisplatin-induced toxicity in 1 uM cisplatin resistant human CAL27 cells at 1 uM pretreated for 48 hrs followed by 1 uM cisplatin treatment by MTT assay; assay type: functional
# A2780 [7] = experiment: Potentiation of 20 uM cisplatin-induced toxicity in 5 uM cisplatin resistant human A2780 cells at 1.5 uM pretreated for 48 hrs followed by 5 uM cisplatin treatment by MTT assay; assay type: functional
# KYSE-510 [8] = experiment: Potentiation of 0.75 uM cisplatin-induced toxicity in 0.5 uM cisplatin resistant human KYSE-510 cells at 0.25 uM pretreated for 48 hrs followed by 0.5 uM cisplatin treatment by MTT assay; assay type: functional
# Summary of the method: (§1)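 Cisplatin-resistant Kyse510 CisR (derived by weekly cycles of cisplatin over 24−30 weeks), grown in RPMI 1640 with 10% FCS at 37 °C, 5% CO₂. Test agent added 48 h before cisplatin, then 72 h further incubation. Viability by MTT (read at 544/690 nm) relative to untreated control wells. Combination index by Chou−Talalay method. Mean of three experiments.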
# KYSE-510 [9] = experiment: Potentiation of 0.75 uM cisplatin-induced toxicity in 0.5 uM cisplatin resistant human KYSE-510 cells at 1 uM pretreated for 48 hrs followed by 0.5 uM cisplatin treatment by MTT assay; assay type: functional; summary of the method: as §1
# CAL-27 [10] = experiment: Potentiation of 1 uM cisplatin-induced toxicity in 1 uM cisplatin resistant human CAL27 cells at 0.25 uM pretreated for 48 hrs followed by 1 uM cisplatin treatment by MTT assay; assay type: functional
# Histone deacetylase [11] = experiment: Inhibition of HDAC in cisplatin sensitive human MDA-MB-231 cells after 18 hrs by fluorescence assay; assay type: cell-based
# MDA-MB-231 [12] = experiment: Potentiation of 5 uM cisplatin-induced toxicity in 1 uM cisplatin resistant human MDA-MB-231 cells at 0.5 uM pretreated for 48 hrs followed by 1 uM cisplatin treatment by MTT assay; assay type: functional
# CAL-27 [13] = experiment: Potentiation of 45 uM cisplatin-induced toxicity in 1 uM cisplatin resistant human CAL27 cells at 0.5 uM pretreated for 48 hrs followed by 1 uM cisplatin treatment by MTT assay; assay type: functional
# A2780 [14] = experiment: Potentiation of 20 uM cisplatin-induced toxicity in 5 uM cisplatin resistant human A2780 cells at 1 uM pretreated for 48 hrs followed by 5 uM cisplatin treatment by MTT assay; assay type: functional
# MDA-MB-231 [15] = experiment: Potentiation of 40 uM cisplatin-induced toxicity in 1 uM cisplatin resistant human MDA-MB-231 cells at 0.25 uM pretreated for 48 hrs followed by 1 uM cisplatin treatment by MTT assay; assay type: functional
# CAL-27 [16] = experiment: Potentiation of 45 uM cisplatin-induced toxicity in 1 uM cisplatin resistant human CAL27 cells at 1.5 uM pretreated for 48 hrs followed by 1 uM cisplatin treatment by MTT assay; assay type: functional
# MDA-MB-231 [17] = experiment: Cytotoxicity against cisplatin sensitive human MDA-MB-231 cells after 72 hrs by MTT assay; assay type: functional, cell-based
# Summary of the method: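 MDA-MB-231 (parental), 10 000 cells/well, in DMEM with 15% FCS at 37 °C, 5% CO2. Compounds added 24 h after seeding for 72 h. MTT (5 mg/mL in PBS) was added, formazan dissolved in DMSO, absorbance read at 544 and 690 nm. IC50 from four-parameter logistic fit of ≥3 experiments in triplicate.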
# Histone deacetylase [18] = experiment: Inhibition of HDAC in cisplatin resistant human MDA-MB-231 cells after 18 hrs by fluorescence assay; assay type: cell-based
# Histone deacetylase [19] = experiment: Inhibition of HDAC in cisplatin sensitive human CAL27 cells after 18 hrs by fluorescence assay; assay type: cell-based; details: cal-27
# CAL-27 [20] = experiment: Potentiation of 2.5 uM cisplatin-induced toxicity in 1 uM cisplatin resistant human CAL27 cells at 0.25 uM pretreated for 48 hrs followed by 1 uM cisplatin treatment by MTT assay; assay type: functional
# CAL-27 [21] = experiment: Potentiation of 10 uM cisplatin-induced toxicity in 1 uM cisplatin resistant human CAL27 cells at 0.25 uM pretreated for 48 hrs followed by 1 uM cisplatin treatment by MTT assay; assay type: functional
# A2780 [22] = experiment: Potentiation of 5 uM cisplatin-induced toxicity in 5 uM cisplatin resistant human A2780 cells at 1.5 uM pretreated for 48 hrs followed by 5 uM cisplatin treatment by MTT assay; assay type: functional
# CAL-27 [23] = experiment: Potentiation of 45 uM cisplatin-induced toxicity in 1 uM cisplatin resistant human CAL27 cells at 0.25 uM pretreated for 48 hrs followed by 1 uM cisplatin treatment by MTT assay; assay type: functional
# A2780 [24] = experiment: Potentiation of 8 uM cisplatin-induced toxicity in 5 uM cisplatin resistant human A2780 cells at 1 uM pretreated for 48 hrs followed by 5 uM cisplatin treatment by MTT assay; assay type: functional
# MDA-MB-231 [25] = experiment: Potentiation of 10 uM cisplatin-induced toxicity in 1 uM cisplatin resistant human MDA-MB-231 cells at 0.5 uM pretreated for 48 hrs followed by 1 uM cisplatin treatment by MTT assay; assay type: functional
# CAL-27 [26] = experiment: Potentiation of 10 uM cisplatin-induced toxicity in 1 uM cisplatin resistant human CAL27 cells at 1.5 uM pretreated for 48 hrs followed by 1 uM cisplatin treatment by MTT assay; assay type: functional
# CAL-27 [27] = experiment: Potentiation of 1 uM cisplatin-induced toxicity in 1 uM cisplatin resistant human CAL27 cells at 1 uM pretreated for 48 hrs followed by 1 uM cisplatin treatment by MTT assay; assay type: functional
# MDA-MB-231 [28] = experiment: Potentiation of 25 uM cisplatin-induced toxicity in 1 uM cisplatin resistant human MDA-MB-231 cells at 1 uM pretreated for 48 hrs followed by 1 uM cisplatin treatment by MTT assay; assay type: functional
# Histone deacetylase 4 = Histone deacetylase 4 (Homo sapiens, UniProt P56524); experiment: Inhibition of human HDAC4 by fluorescence assay
# Histone deacetylase 4, sequence (P56524 whole entry): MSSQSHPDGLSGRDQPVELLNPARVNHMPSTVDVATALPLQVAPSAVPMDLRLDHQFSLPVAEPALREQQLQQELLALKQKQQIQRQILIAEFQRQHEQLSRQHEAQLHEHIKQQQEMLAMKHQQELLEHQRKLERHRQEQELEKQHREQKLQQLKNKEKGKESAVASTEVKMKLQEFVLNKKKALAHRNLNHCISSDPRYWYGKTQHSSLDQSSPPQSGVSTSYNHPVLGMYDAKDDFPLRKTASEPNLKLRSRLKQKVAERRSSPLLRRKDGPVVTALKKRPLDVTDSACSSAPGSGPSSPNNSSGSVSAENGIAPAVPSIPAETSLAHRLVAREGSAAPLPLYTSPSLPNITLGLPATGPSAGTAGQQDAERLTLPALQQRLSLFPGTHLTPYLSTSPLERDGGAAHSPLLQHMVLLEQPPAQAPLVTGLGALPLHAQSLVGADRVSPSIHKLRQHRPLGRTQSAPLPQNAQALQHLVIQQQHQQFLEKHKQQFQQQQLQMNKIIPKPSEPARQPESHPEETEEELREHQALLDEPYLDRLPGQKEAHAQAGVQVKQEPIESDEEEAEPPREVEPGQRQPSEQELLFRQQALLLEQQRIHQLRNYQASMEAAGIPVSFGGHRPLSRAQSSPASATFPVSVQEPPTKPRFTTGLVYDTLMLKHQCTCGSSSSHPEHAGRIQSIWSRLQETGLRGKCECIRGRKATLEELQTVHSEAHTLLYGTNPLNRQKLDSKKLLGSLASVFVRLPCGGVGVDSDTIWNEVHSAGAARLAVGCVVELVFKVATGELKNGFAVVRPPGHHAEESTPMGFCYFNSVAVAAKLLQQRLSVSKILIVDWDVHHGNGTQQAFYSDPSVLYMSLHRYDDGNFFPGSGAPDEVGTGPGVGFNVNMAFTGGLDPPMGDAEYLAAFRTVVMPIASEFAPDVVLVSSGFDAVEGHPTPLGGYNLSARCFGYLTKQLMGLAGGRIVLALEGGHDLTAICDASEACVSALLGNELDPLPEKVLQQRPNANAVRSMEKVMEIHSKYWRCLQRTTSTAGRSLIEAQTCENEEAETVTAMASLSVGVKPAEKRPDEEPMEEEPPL
smiles,measurement,setting,value
Cc1cc(C)cc(C(=O)NOCCCCCC(=O)NO)c1,Activity,KYSE-510 [1],Dose-dependent effect
same,fractional inhibitory concentration index (FICI),KYSE-510 [1],0.08
same,IC50,A2780 [2],0.49 µM
same,Activity,MDA-MB-231 [3],Dose-dependent effect
same,fractional inhibitory concentration index (FICI),MDA-MB-231 [3],<0.2
same,IC50,Histone deacetylase [4],0.36 µM
same,Activity,A2780 [5],Dose-dependent effect
same,fractional inhibitory concentration index (FICI),A2780 [5],0.61
same,Activity,CAL-27 [6],Dose-dependent effect
same,fractional inhibitory concentration index (FICI),CAL-27 [6],0.26
same,Activity,A2780 [7],Dose-dependent effect
same,fractional inhibitory concentration index (FICI),A2780 [7],0.64
same,Activity,KYSE-510 [8],Dose-dependent effect
same,fractional inhibitory concentration index (FICI),KYSE-510 [8],0.1
same,Activity,KYSE-510 [9],Dose-dependent effect
same,fractional inhibitory concentration index (FICI),KYSE-510 [9],0.05
same,Activity,CAL-27 [10],Dose-dependent effect
same,fractional inhibitory concentration index (FICI),CAL-27 [10],<0.2
same,IC50,Histone deacetylase [11],0.46 µM
same,Activity,MDA-MB-231 [12],Dose-dependent effect
same,fractional inhibitory concentration index (FICI),MDA-MB-231 [12],<0.2
same,Activity,CAL-27 [13],Dose-dependent effect
same,fractional inhibitory concentration index (FICI),CAL-27 [13],0.31
same,Activity,A2780 [14],Dose-dependent effect
same,fractional inhibitory concentration index (FICI),A2780 [14],0.49
same,Activity,MDA-MB-231 [15],Dose-dependent effect
same,Activity,CAL-27 [16],Dose-dependent effect
same,fractional inhibitory concentration index (FICI),CAL-27 [16],0.23
same,Activity,MDA-MB-231 [17],Dose-dependent effect
same,IC50,"MDA-MB-231 [17]; MDA-MB-231, 72 h",1.37 µM
same,IC50,Histone deacetylase [18],0.41 µM
same,IC50,Histone deacetylase [19],0.36 µM
same,Activity,CAL-27 [20],Dose-dependent effect
same,Activity,CAL-27 [21],Dose-dependent effect
same,fractional inhibitory concentration index (FICI),CAL-27 [21],0.85
same,Activity,A2780 [22],Dose-dependent effect
same,fractional inhibitory concentration index (FICI),A2780 [22],0.81
same,Activity,CAL-27 [23],Dose-dependent effect
same,fractional inhibitory concentration index (FICI),CAL-27 [23],0.27
same,Activity,A2780 [24],Dose-dependent effect
same,fractional inhibitory concentration index (FICI),A2780 [24],0.59
same,Activity,MDA-MB-231 [25],Dose-dependent effect
same,Activity,CAL-27 [26],Dose-dependent effect
same,fractional inhibitory concentration index (FICI),CAL-27 [26],0.2
same,Activity,CAL-27 [27],Dose-dependent effect
same,Activity,MDA-MB-231 [28],Dose-dependent effect
same,fractional inhibitory concentration index (FICI),MDA-MB-231 [28],0.72
same,IC50,Histone deacetylase 4,0.0119 µM
